SMILES strings stand for the structures. Active and inactive are the calls of the source. No cut-off for these calls is given here.

Results on one compound are retold here after ChEMBL document CHEMBL1649125, “Efficacy of the novel diamidine compound 2,5-Bis(4-amidinophenyl)- furan-bis-O-Methlylamidoxime (Pafuramidine, DB289) against Trypanosoma brucei rhodesiense infection in vervet monkeys after oral administration” (2009).

The test system of assay [1] is Trypanosoma brucei rhodesiense. Nature of the assay: Antitrypanosomal activity against Trypanosoma brucei rhodesiense infected in vervet monkey assessed as change in packed cell volume at 10 mg/kg, po administered on day 14 post infection for 5 days measured on day 28 post treatment. In kind it is functional.
Assay [2] concerns Trypanosoma brucei rhodesiense. In words: Antitrypanosomal activity against Trypanosoma brucei rhodesiense infected in vervet monkey 501 assessed as time to detect parasitemia at 10 mg/kg, po administered on day 28 post infection for 10 days. The assay is classed as functional. A digest of the protocol:
(§1)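 Parasitemia was monitored from 3 days p.i. in ear-prick or inguinal venous blood. Methods were wet-film microscopy (detection limit 10^5 trypanosomes/ml) and hematocrit centrifugation technique (detection limit 10^3 trypanosomes/ml). Drug was given once daily by oral gavage: 5 days from day 7 p.i., or 10 days from day 28 p.i.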

Assay [3] deals with Trypanosoma brucei rhodesiense. In words: Antitrypanosomal activity against Trypanosoma brucei rhodesiense infected in vervet monkey 520 assessed as time to detect CSF parasitosis at 10 mg/kg, po administered on day 28 post infection for 10 days measured after 14 to 21 days by microscopy. In kind it is functional. A digest of the protocol:
(§2)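 Trypanosomes and white cells in free-flowing CSF were counted by hemocytometer. Negative CSF was centrifuged and re-examined. Samples still negative were inoculated at 0.2 ml intraperitoneally into two mice each. Drug was given once daily by oral gavage: 5 days from day 7 p.i., or 10 days from day 28 p.i.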

The subject of assay [4] is Trypanosoma brucei rhodesiense. Nature of the assay: Antitrypanosomal activity against Trypanosoma brucei rhodesiense infected in vervet monkey assessed as body weight change at 1 mg/kg, po administered on day 7 post infection for 5 days measured on day 28 post treatment. The assay is classed as functional. Conditions: in the assay text read “day 1 post treatment” for “day 28 post treatment”. A digest of the protocol:
(§3)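 Body weight change is given as percent of the mean preinfection weight (n=3 per group). It was recorded at day 0 p.t., day 28 p.t. and end point. Oral gavage was once daily: 5 days from day 7 p.i., or 10 days from day 28 p.i.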

The subject of assay [5] is Trypanosoma brucei rhodesiense. Nature of the assay: Antitrypanosomal activity against Trypanosoma brucei rhodesiense infected in vervet monkey 484 assessed as time to detect parasitemia at 1 mg/kg, po administered on day 7 post infection for 5 days. The assay is classed as functional, organism-based. More on the design: dose 1 mg/kg. A digest of the protocol:
as §1

The subject of assay [6] is Trypanosoma brucei rhodesiense. In words: Antitrypanosomal activity against Trypanosoma brucei rhodesiense infected in vervet monkey 463 assessed as time to detect parasitemia in wet films of blood at 1 mg/kg, po administered on day 7 post infection for 5 days by hematocrit centrifugation technique. The assay is classed as functional. A digest of the protocol:
as §1

The subject of assay [7] is Trypanosoma brucei rhodesiense. In words: Antitrypanosomal activity against Trypanosoma brucei rhodesiense infected in vervet monkey 482 assessed as time to detect parasitemia in wet films of blood at 3 mg/kg, po administered on day 7 post infection for 5 days by hematocrit centrifugation technique. In kind it is functional. A digest of the protocol:
as §1

The test system of assay [8] is Trypanosoma brucei rhodesiense. Nature of the assay: Antimicrobial activity against Trypanosoma brucei rhodesiense infected in vervet monkeys assessed as cure from infection at 1 mg/kg, po administered on day 7 post infection for 5 days. The assay is classed as functional, organism-based. More on the design: dose 1 mg/kg. A digest of the protocol:
(§4)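 Vervet monkeys (n=3 per group), infected with T. b. rhodesiense KETRI 2537. Dosed by oral gavage with a suspension once daily for 5 consecutive days from day 7 p.i. Cure meant no trypanosomes over 180 days p.t. in blood (wet film, HCT) or CSF (hemocytometer, centrifugation), with mouse subinoculation of negative samples.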

Assay [9] deals with Trypanosoma brucei rhodesiense. In words: Antimicrobial activity against Trypanosoma brucei rhodesiense infected in vervet monkeys assessed as cure from infection at 10 mg/kg, po administered on day 7 post infection for 5 days. The assay is classed as functional, organism-based. More on the design: dose 10 mg/kg. A digest of the protocol:
as §4

Assay [10] has as its system Trypanosoma brucei rhodesiense. Nature of the assay: Antitrypanosomal activity against Trypanosoma brucei rhodesiense infected in vervet monkey 483 assessed as time to detect CSF parasitosis at 3 mg/kg, po administered on day 7 post infection for 5 days measured after 7 to 14 days. The assay is classed as functional. A digest of the protocol:
as §2

The subject of assay [11] is Trypanosoma brucei rhodesiense. Nature of the assay: Antitrypanosomal activity against Trypanosoma brucei rhodesiense infected in vervet monkey assessed as body weight change at 10 mg/kg, po administered on day 14 post infection for 5 days. The assay is classed as functional.
The subject of assay [12] is Trypanosoma brucei rhodesiense. In words: Antitrypanosomal activity against Trypanosoma brucei rhodesiense infected in vervet monkey assessed as change in packed cell volume at 1 mg/kg, po administered on day 7 post infection for 5 days. In kind it is functional. A digest of the protocol: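 Packed cell volume change is given as percent of the mean preinfection PCV in 3 monkeys. It was recorded at day 0 p.t., day 28 p.t. and end point, after 5 daily oral gavage doses starting day 7 p.i.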

The subject of assay [13] is Trypanosoma brucei rhodesiense. Nature of the assay: Antitrypanosomal activity against Trypanosoma brucei rhodesiense infected in vervet monkey assessed as change in packed cell volume at 1 mg/kg, po administered on day 7 post infection for 5 days measured on day 28 post treatment. The assay is classed as functional. A digest of the protocol:
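Vervet monkeys, three per group, were infected intravenously with T. b. rhodesiense KETRI 2537. From day 7 p.i., a drug suspension was given by oral gavage once daily for 5 consecutive days. Packed cell volume was expressed as % change from the group's mean preinfection value. PCV was read at day 0 p.t., day 28 p.t. and endpoint, with follow-up to 180 days p.t.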

Assay [14] relates to Trypanosoma brucei rhodesiense. Nature of the assay: Antitrypanosomal activity against Trypanosoma brucei rhodesiense infected in vervet monkey assessed as body weight change at 3 mg/kg, po administered on day 7 post infection for 5 days. In kind it is functional. A digest of the protocol:
as §3

The subject of assay [15] is Trypanosoma brucei rhodesiense. Nature of the assay: Antitrypanosomal activity against Trypanosoma brucei rhodesiense infected in vervet monkey 484 assessed as time to detect parasitemia in wet films of blood at 1 mg/kg, po administered on day 7 post infection for 5 days by hematocrit centrifugation technique. In kind it is functional. A digest of the protocol:
as §1

In assay [16] the test system is Trypanosoma brucei rhodesiense. Nature of the assay: Antitrypanosomal activity against Trypanosoma brucei rhodesiense infected in vervet monkey 501 assessed as time to detect parasitemia in wet films of blood at 10 mg/kg, po administered on day 28 post infection for 10 days by hematocrit centrifugation technique. The assay is classed as functional. A digest of the protocol:
as §1

Assay [17] has as its system Trypanosoma brucei rhodesiense. In words: Antitrypanosomal activity against Trypanosoma brucei rhodesiense infected in vervet monkey 483 assessed as time to detect parasitemia in wet films of blood at 3 mg/kg, po administered on day 7 post infection for 5 days by hematocrit centrifugation technique. The assay is classed as functional. A digest of the protocol:
as §1

Assay [18] relates to Trypanosoma brucei rhodesiense. In words: Antitrypanosomal activity against Trypanosoma brucei rhodesiense infected in vervet monkey 468 assessed as cure from infection at 10 mg/kg, po administered on day 7 post infection for 5 days. In kind it is functional, organism-based. Set-up: dose 10 mg/kg. A digest of the protocol:
as §4

Assay [19] relates to Trypanosoma brucei rhodesiense. Nature of the assay: Antitrypanosomal activity against Trypanosoma brucei rhodesiense infected in vervet monkey 484 assessed as time to detect CSF parasitosis at 1 mg/kg, po administered on day 7 post infection for 5 days measured after 14 to 21 days by microscopy. The assay is classed as functional. A digest of the protocol:
as §2

In assay [20] the test system is Trypanosoma brucei rhodesiense. In words: Antitrypanosomal activity against Trypanosoma brucei rhodesiense infected in vervet monkey assessed as body weight change at 10 mg/kg, po administered on day 7 post infection for 5 days measured on day 28 post treatment. The assay is classed as functional. A digest of the protocol: as §3
Assay [21] concerns Trypanosoma brucei rhodesiense. In words: Antitrypanosomal activity against Trypanosoma brucei rhodesiense infected in vervet monkey 463 assessed as time to detect parasitemia at 1 mg/kg, po administered on day 7 post infection for 5 days. The assay is classed as functional. A digest of the protocol:
as §1

The test system of assay [22] is Trypanosoma brucei rhodesiense. In words: Antitrypanosomal activity against Trypanosoma brucei rhodesiense infected in vervet monkey assessed as change in packed cell volume at 10 mg/kg, po administered on day 28 post infection for 10 days. The assay is classed as functional. A digest of the protocol: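 Three vervet monkeys were infected intravenously with T. b. rhodesiense KETRI 2537 and treated in late-stage disease. From day 28 p.i., a drug suspension was given by oral gavage once daily for 10 consecutive days. PCV was reported as % change from the mean preinfection value at day 0 p.t., day 28 p.t. and endpoint. Monitoring continued up to 180 days p.t.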

Assay [23] relates to Trypanosoma brucei rhodesiense. In words: Antitrypanosomal activity against Trypanosoma brucei rhodesiense infected in vervet monkey 483 assessed as time to detect parasitemia at 3 mg/kg, po administered on day 7 post infection for 5 days. The assay is classed as functional. A digest of the protocol:
as §1

Assay [24] has as its system Trypanosoma brucei rhodesiense. In words: Antitrypanosomal activity against Trypanosoma brucei rhodesiense infected in vervet monkey 471 assessed as time to detect parasitemia at 10 mg/kg, po administered on day 14 post infection for 5 days. The assay is classed as functional.

As to `CONC(=N)c1ccc(-c2ccc(-c3ccc(C(=N)NOC)cc3)o2)cc1` [PAFURAMIDINE], the Activity in assay [1] is -13.5%; in assay [4], -2.1%; in assay [11], -4.2%; in assay [12] it was -4.3%; in assay [13], -17%; in assay [14], -5%. For the same compound, the Activity in assay [20] is recorded as 0%; in [22], -41.3%. Also, the Time is 56 days in assay [2]; 119 days in [3]; 9 days in [6]; 79 days in assay [7]; 69 days in assay [10]; 4 days in assay [15]. For the same compound, the Time was 73 days in assay [16]; 66 days in assay [17]; 14 days in [19]; 7 days in [21]; 69 days in assay [23]; 56 days in [24]. Further, in assay [5], the Time result is “inactive”. The result in assay [8] was inactive. Moreover, the outcome in assay [9] was Active. Moreover, the Time result in assay [18] is “Active”.
